From ChEMBL document CHEMBL4354873, “Rationally Designed Small-Molecule Inhibitors Targeting an Unconventional Pocket on the TLR8 Protein-Protein Interface” (J Med Chem, 2020) come the findings set out here.

Active and inactive are the calls of the source. The rule behind the calls is not given here.

In series [1] the target is T1, Toll-like receptor 8 (Homo sapiens) (UniProt Q9NR97).
T1 sequence (whole entry): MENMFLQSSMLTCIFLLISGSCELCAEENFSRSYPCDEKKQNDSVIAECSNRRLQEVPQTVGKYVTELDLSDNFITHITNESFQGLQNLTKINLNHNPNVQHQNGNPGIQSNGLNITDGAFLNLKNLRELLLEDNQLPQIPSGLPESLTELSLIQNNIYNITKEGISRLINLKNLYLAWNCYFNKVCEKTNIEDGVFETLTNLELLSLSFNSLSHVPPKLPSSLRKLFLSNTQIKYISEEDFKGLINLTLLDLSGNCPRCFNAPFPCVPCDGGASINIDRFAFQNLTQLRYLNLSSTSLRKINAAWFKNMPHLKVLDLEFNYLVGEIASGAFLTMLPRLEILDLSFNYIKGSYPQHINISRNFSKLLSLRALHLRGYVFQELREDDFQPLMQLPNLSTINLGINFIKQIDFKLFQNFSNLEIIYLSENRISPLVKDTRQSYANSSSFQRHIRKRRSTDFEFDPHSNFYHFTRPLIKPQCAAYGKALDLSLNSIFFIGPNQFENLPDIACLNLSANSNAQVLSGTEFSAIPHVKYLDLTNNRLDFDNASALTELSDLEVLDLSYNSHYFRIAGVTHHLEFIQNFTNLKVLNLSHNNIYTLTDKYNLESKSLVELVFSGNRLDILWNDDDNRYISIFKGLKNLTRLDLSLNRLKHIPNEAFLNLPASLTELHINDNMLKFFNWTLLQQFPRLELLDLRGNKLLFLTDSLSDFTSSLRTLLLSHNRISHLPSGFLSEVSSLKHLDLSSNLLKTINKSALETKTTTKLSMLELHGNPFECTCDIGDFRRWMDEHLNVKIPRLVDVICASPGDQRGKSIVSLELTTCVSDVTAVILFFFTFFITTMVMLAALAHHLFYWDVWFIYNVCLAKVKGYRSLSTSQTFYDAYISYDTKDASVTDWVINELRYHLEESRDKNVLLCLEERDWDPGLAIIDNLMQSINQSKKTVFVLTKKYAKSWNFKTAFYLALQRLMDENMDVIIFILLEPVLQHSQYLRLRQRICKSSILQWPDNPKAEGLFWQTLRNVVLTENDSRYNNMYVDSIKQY
Nature of the series: Inhibition of TLR8 in rheumatoid arthritis patient-derived PBMC assessed as reduction in spontaneous TNFalpha production measured after 24 hrs by ELISA. On the technique in general: In an ELISA, binding on a coated surface is turned into a signal by an enzyme label.

For series [2], the target named is T2, Toll-like receptor 9 (Homo sapiens) (UniProt Q9NR96).
T2 sequence (whole entry): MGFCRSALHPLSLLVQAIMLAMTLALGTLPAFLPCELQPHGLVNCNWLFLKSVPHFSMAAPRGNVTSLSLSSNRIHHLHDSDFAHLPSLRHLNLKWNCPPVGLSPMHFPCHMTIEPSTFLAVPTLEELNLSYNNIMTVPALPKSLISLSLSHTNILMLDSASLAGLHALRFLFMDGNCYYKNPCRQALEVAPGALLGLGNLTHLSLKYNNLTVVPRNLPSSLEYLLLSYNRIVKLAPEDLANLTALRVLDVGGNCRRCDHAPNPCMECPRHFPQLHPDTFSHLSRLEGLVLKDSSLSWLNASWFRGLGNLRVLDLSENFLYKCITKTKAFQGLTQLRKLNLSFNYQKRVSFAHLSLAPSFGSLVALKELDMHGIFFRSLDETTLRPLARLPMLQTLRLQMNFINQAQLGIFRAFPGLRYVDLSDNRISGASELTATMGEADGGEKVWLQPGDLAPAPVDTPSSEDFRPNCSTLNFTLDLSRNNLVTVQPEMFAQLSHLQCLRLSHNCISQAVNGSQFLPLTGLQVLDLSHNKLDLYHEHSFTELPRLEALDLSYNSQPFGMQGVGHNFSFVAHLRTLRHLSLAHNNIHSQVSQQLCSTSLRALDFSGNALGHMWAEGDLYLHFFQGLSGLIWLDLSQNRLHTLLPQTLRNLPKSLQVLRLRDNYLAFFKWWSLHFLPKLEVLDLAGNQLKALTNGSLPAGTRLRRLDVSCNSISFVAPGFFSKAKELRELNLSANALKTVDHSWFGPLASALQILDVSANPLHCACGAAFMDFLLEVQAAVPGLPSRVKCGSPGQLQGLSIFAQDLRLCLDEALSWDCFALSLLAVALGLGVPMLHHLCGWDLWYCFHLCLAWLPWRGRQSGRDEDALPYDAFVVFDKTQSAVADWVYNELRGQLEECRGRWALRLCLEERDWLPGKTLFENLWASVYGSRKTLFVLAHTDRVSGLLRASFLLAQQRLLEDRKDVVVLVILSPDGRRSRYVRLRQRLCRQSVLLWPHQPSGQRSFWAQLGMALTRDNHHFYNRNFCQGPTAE
The experiment in a line: Inhibition of human TLR9 expressed in HEK-Blue cells assessed as inhibition of ODN2006-induced NF-kappaB activation at 20 uM measured after 24 hrs by quanti-blue based SEAP reporter gene assay. The format is cell-based. Put shortly: (§1)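 HEK-Blue SEAP format: 4 × 10⁴ cells/well in DMEM with ligand plus compound, 24 h at 37 °C. Supernatant mixed with QUANTI-Blue up to 1 h, then A620 read. Ligands: Pam3CSK4 100 ng/mL (TLR1/2), Pam2CSK4 100 ng/mL (TLR2/6), poly(I:C) 5 µg/mL (TLR3), LPS 20 ng/mL (TLR4), flagellin 50 ng/mL (TLR5), R848 1 µg/mL (TLR7), R848 2 µg/mL (TLR8), ODN2006 0.5 µM (TLR9). Mean ± s.d.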

In series [3] the target is Toll-like receptor 4 (Homo sapiens) (UniProt O00206). The experiment in a line: Inhibition of human TLR4 expressed in HEK-Blue cells assessed as inhibition of LPS-induced NF-kappaB activation at 20 uM measured after 24 hrs by quanti-blue based SEAP reporter gene assay. The format is cell-based. Put shortly:
as §1
A general note: Reporter assays use an easily measured gene product as a stand-in for the process of interest.

In another series the test system is PBMC. Nature of the series: Cytotoxicity against rheumatoid arthritis patient-derived PBMC assessed as reduction in cell viability up to 80 uM measured after 24 hrs by CCK8 assay. The format is cell-based. The conditions noted are these: human. Put shortly: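 CCK-8 viability: compounds incubated 24 h at 37 °C with HEK-Blue TLR8 cells (4 × 10⁴ cells/well) or PBMCs (3 × 10⁶ cells/mL). CCK-8 was added at 1:10 for up to 2 h, then absorbance read at 450 nm. Values normalized to untreated cells as 100% survival.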
A general note: Formazan colour is commonly taken as a measure of viable cells.

The target in series [4] is T1, Toll-like receptor 8 (Homo sapiens). The experiment in a line: Inhibition of TLR8 in human monocytes assessed as reduction in R848-induced TRAF3 expression measured after 2 hrs by Western blot analysis. The format is cell-based. Put shortly: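 Monocyte cell lines, 2 × 10⁶/well, differentiated with PMA 100 ng/mL for 24 h. After washes, cells in unsupplemented RPMI received R848 1 µg/mL with varying compound concentrations for 2 h. Nuclear/cytoplasmic fractions extracted and resolved on 10% SDS-PAGE. Blots probed for p65, TRAF3 and p-IRAK4 (1:1000); lamin A/C (nuclear) and β-actin (cytoplasmic) as loading controls.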

Chain of Toll-like receptor 4 (Homo sapiens) (O00206 whole entry): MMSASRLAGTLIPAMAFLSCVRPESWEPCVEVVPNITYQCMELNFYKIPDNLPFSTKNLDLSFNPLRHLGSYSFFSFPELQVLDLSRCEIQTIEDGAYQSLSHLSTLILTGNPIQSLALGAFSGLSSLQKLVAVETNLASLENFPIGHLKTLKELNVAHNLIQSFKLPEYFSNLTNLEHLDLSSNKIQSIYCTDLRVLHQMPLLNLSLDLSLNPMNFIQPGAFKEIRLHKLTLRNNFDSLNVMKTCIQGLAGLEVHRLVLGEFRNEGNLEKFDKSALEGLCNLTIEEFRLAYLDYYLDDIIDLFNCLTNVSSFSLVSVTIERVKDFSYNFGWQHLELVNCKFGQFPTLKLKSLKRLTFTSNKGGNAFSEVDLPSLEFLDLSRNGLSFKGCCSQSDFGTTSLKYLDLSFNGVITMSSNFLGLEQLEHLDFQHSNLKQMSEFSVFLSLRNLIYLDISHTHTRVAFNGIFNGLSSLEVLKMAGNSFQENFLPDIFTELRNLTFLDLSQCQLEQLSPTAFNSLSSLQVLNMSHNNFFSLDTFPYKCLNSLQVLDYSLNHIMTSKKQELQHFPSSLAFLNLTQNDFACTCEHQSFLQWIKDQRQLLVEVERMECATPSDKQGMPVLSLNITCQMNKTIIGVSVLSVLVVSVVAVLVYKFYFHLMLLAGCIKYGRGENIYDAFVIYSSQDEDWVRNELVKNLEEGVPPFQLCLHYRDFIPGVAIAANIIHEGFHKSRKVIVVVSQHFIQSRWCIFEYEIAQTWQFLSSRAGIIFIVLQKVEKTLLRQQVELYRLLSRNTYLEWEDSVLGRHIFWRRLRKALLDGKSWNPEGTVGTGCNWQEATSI

On to `CSc1nnc(CCCO)n1-c1cc(C)c(C)c(C)c1`, for which the inhibition entry in series [1] and in series [4] was “Dose-dependent effect” throughout. The inhibition entry in series [2] and in series [3] was “inactive” in each case. Further, the Activity result in the series on PBMC is listed as “Non-Toxic”.
